Reference: ChEMBL document CHEMBL1130012 (J Med Chem, 1997)

Legend:
Rattus norvegicus [1] = assay: The Biodistribution of the antagonistic compound along with pretreated atropine (2.5 mg/kg) in male wistar rats after 15 minutes of injection in the cortex expressed as (body weight-corrected) uptake value; Below limit of detection; assay type: organism-based; settings: in vivo, 0.25 h
How it was run: (§1)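 Same protocol, except the pretreatment was saline containing atropine (0.5 mg/0.5 mL; 2.5 mg/kg) given i.v. 1 min before tail-vein injection of the radioligand (1.85-2.78 MBq in 0.4 mL saline) into pentobarbital-anaesthetized (60 mg/kg) male Wistar rats (240 g). Tissues removed at 15 min and counted ex vivo. Uptake is body-weight-corrected DAR = (cpm/g tissue)/(cpm injected/g body weight).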

Rattus norvegicus [2] = assay: The Biodistribution of the antagonistic compound along with pretreated atropine (2.5 mg/kg) in male wistar rats after 15 minutes of injection in the submandibular gland expressed as (body weight-corrected) uptake value; assay type: organism-based; settings: in vivo, 0.25 h; how it was run: as §1
Rattus norvegicus [3] = species on record: Rattus norvegicus; assay: The Biodistribution of the antagonistic compound in male wistar rats, after 15 minutes of injection in the red blood cells expressed as (body weight-corrected) uptake value; Below limit of detection; assay type: organism-based; settings: in vivo, 0.25 h
Rattus norvegicus [4] = species on record: Rattus norvegicus; assay: The Biodistribution of the antagonistic compound in male wistar rats, after 15 minutes of injection in the testes expressed as (body weight-corrected) uptake value; assay type: organism-based, Testis; settings: in vivo, 0.25 h
Rattus norvegicus [5] = assay: The Biodistribution of the antagonistic compound along with pretreated atropine (2.5 mg/kg) in male wistar rats after 15 minutes of injection in the spleen expressed as (body weight-corrected) uptake value; assay type: organism-based; settings: in vivo, 0.25 h; how it was run: as §1
Rattus norvegicus [6] = assay: The Biodistribution of the antagonistic compound along with pretreated atropine (2.5 mg/kg) in male wistar rats after 15 minutes of injection in the muscle expressed as (body weight-corrected) uptake value; assay type: organism-based, Muscle tissue; settings: in vivo, 0.25 h; how it was run: as §1
Rattus norvegicus [7] = species on record: Rattus norvegicus; assay: The Biodistribution of the antagonistic compound in male wistar rats, after 15 minutes of injection in the spleen; assay type: organism-based; settings: in vivo, 0.25 h
Rattus norvegicus [8] = species on record: Rattus norvegicus; assay: The Biodistribution of the antagonistic compound in male wistar rats, after 15 minutes of injection in the stomach expressed as (body weight-corrected) uptake value; assay type: organism-based; settings: in vivo, 0.25 h
Rattus norvegicus [9] = species on record: Rattus norvegicus; assay: The Biodistribution of the antagonistic compound in male wistar rats, after 15 minutes of injection in the lung expressed as (body weight-corrected) uptake value; assay type: organism-based; settings: in vivo, 0.25 h
Rattus norvegicus [10] = assay: The Biodistribution of the antagonistic compound along with pretreated atropine (2.5 mg/kg) in male wistar rats after 15 minutes of injection in the red blood cells expressed as (body weight-corrected) uptake value; Below limit of detection; assay type: organism-based; settings: in vivo, 0.25 h; how it was run: as §1
Rattus norvegicus [11] = species on record: Rattus norvegicus; assay: The Biodistribution of the antagonistic compound in male wistar rats, after 15 minutes of injection in the cortex expressed as (body weight-corrected) uptake value; Below limit of detection; assay type: organism-based; settings: in vivo, 0.25 h
Rattus norvegicus [12] = assay: The Biodistribution of the antagonistic compound along with pretreated atropine (2.5 mg/kg) in male wistar rats after 15 minutes of injection in the stomach expressed as (body weight-corrected) uptake value; assay type: organism-based; settings: in vivo, 0.25 h; how it was run: as §1
Rattus norvegicus [13] = assay: The Biodistribution of the antagonistic compound along with pretreated atropine (2.5 mg/kg) in male wistar rats after 15 minutes of injection in the plasma expressed as (body weight-corrected) uptake value; assay type: organism-based; settings: in vivo, 0.25 h; how it was run: as §1
[14] = target: T1, Muscarinic acetylcholine receptor M1 (Rattus norvegicus, UniProt P08482); assay: Binding affinity towards rat Muscarinic acetylcholine receptor M1 was determined
T1 sequence (P08482 whole entry): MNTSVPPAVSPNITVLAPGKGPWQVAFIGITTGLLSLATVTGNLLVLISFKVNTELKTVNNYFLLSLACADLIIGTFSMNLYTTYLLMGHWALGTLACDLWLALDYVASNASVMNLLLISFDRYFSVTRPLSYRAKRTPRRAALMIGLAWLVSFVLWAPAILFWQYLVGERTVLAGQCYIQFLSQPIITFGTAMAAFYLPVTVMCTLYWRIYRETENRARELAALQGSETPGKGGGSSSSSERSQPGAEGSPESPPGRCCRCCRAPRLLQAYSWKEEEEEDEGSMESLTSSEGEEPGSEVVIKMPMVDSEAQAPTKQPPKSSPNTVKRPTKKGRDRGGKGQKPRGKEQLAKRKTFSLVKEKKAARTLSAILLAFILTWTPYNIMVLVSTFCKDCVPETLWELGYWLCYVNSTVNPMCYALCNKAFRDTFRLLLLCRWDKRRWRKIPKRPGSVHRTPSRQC

Rattus norvegicus [15] = species on record: Rattus norvegicus; assay: The Biodistribution of the antagonistic compound in male wistar rats, after 15 minutes of injection in the trachea expressed as (body weight-corrected) uptake value; assay type: organism-based; settings: in vivo, 0.25 h
Rattus norvegicus [16] = assay: The Biodistribution of the antagonistic compound along with pretreated atropine (2.5 mg/kg) in male wistar rats after 15 minutes of injection in the liver expressed as (body weight-corrected) uptake value; assay type: organism-based; settings: in vivo, 0.25 h; how it was run: as §1
Rattus norvegicus [17] = species on record: Rattus norvegicus; assay: The Biodistribution of the antagonistic compound in male wistar rats, after 15 minutes of injection in the cerebellum expressed as (body weight-corrected) uptake value; Below limit of detection; assay type: organism-based; settings: in vivo, 0.25 h
Rattus norvegicus [18] = assay: The Biodistribution of the antagonistic compound along with pretreated atropine (2.5 mg/kg) in male wistar rats after 15 minutes of injection in the bladder; assay type: organism-based, Urinary bladder/Urine; settings: in vivo, 0.25 h; how it was run: as §1
Rattus norvegicus [19] = species on record: Rattus norvegicus; assay: The Biodistribution of the antagonistic compound in male wistar rats, after 15 minutes of injection in the kidney expressed as (body weight-corrected) uptake value; assay type: organism-based; settings: in vivo, 0.25 h
Rattus norvegicus [20] = species on record: Rattus norvegicus; assay: The Biodistribution of the antagonistic compound in male wistar rats, after 15 minutes of injection in the fat; assay type: organism-based; settings: in vivo, 0.25 h
Rattus norvegicus [21] = assay: The Biodistribution of the antagonistic compound along with pretreated atropine (2.5 mg/kg) in male wistar rats after 15 minutes of injection in the heart expressed as (body weight-corrected) uptake value; assay type: organism-based; settings: in vivo, 0.25 h; how it was run: as §1
Rattus norvegicus [22] = species on record: Rattus norvegicus; assay: The Biodistribution of the antagonistic compound in male wistar rats, after 15 minutes of injection in the plasma expressed as (body weight-corrected) uptake value; assay type: organism-based; settings: in vivo, 0.25 h
Rattus norvegicus [23] = species on record: Rattus norvegicus; assay: The Biodistribution of the antagonistic compound in male wistar rats, after 15 minutes of injection in the intestine expressed as (body weight-corrected) uptake value; assay type: organism-based; settings: in vivo, 0.25 h
Rattus norvegicus [24] = assay: The Biodistribution of the antagonistic compound along with pretreated atropine (2.5 mg/kg) in male wistar rats after 15 minutes of injection in the kidney expressed as (body weight-corrected) uptake value; assay type: organism-based; settings: in vivo, 0.25 h; how it was run: as §1
Rattus norvegicus [25] = species on record: Rattus norvegicus; assay: The Biodistribution of the antagonistic compound in male wistar rats, after 15 minutes of injection in the muscle expressed as (body weight-corrected) uptake value; assay type: organism-based, Muscle tissue; settings: in vivo, 0.25 h
Rattus norvegicus [26] = species on record: Rattus norvegicus; assay: The Biodistribution of the antagonistic compound in male wistar rats, after 15 minutes of injection in the pancreas expressed as (body weight-corrected) uptake value; assay type: organism-based; settings: in vivo, 0.25 h
Rattus norvegicus [27] = assay: The Biodistribution of the antagonistic compound along with pretreated atropine (2.5 mg/kg) in male wistar rats after 15 minutes of injection in the lung expressed as (body weight-corrected) uptake value; assay type: organism-based; settings: in vivo, 0.25 h; how it was run: as §1
Rattus norvegicus [28] = species on record: Rattus norvegicus; assay: The Biodistribution of the antagonistic compound in male wistar rats, after 15 minutes of injection in the heart expressed as (body weight-corrected) uptake value; assay type: organism-based; settings: in vivo, 0.25 h
Rattus norvegicus [29] = assay: The Biodistribution of the antagonistic compound along with pretreated atropine (2.5 mg/kg) in male wistar rats after 15 minutes of injection in the trachea expressed as (body weight-corrected) uptake value; assay type: organism-based; settings: in vivo, 0.25 h; how it was run: as §1
Rattus norvegicus [30] = assay: The Biodistribution of the antagonistic compound along with pretreated atropine (2.5 mg/kg) in male wistar rats after 15 minutes of injection in the fat expressed as (body weight-corrected) uptake value; assay type: organism-based, Adipose tissue; settings: in vivo, 0.25 h; how it was run: as §1
Rattus norvegicus [31] = species on record: Rattus norvegicus; assay: The Biodistribution of the antagonistic compound in male wistar rats, after 15 minutes of injection in the submandibular gland expressed as (body weight-corrected) uptake value; assay type: organism-based; settings: in vivo, 0.25 h
Rattus norvegicus [32] = assay: The Biodistribution of the antagonistic compound along with pretreated atropine (2.5 mg/kg) in male wistar rats after 15 minutes of injection in the testes expressed as (body weight-corrected) uptake value; assay type: organism-based, Testis; settings: in vivo, 0.25 h; how it was run: as §1
Rattus norvegicus [33] = assay: The Biodistribution of the antagonistic compound along with pretreated atropine (2.5 mg/kg) in male wistar rats after 15 minutes of injection in the cerebellum; Below limit of detection; assay type: organism-based; settings: in vivo, 0.25 h; how it was run: as §1
Rattus norvegicus [34] = species on record: Rattus norvegicus; assay: The Biodistribution of the antagonistic compound in male wistar rats, after 15 minutes of injection in the liver expressed as (body weight-corrected) uptake value; assay type: organism-based; settings: in vivo, 0.25 h
Rattus norvegicus [35] = assay: The Biodistribution of the antagonistic compound along with pretreated atropine (2.5 mg/kg) in male wistar rats after 15 minutes of injection in the pancreas expressed as (body weight-corrected) uptake value; assay type: organism-based; settings: in vivo, 0.25 h; how it was run: as §1
[36] = target: T2, Muscarinic acetylcholine receptor M2 (Rattus norvegicus, UniProt P10980); assay: Binding affinity towards rat Muscarinic acetylcholine receptor M2 was determined
T2 sequence (P10980 whole entry): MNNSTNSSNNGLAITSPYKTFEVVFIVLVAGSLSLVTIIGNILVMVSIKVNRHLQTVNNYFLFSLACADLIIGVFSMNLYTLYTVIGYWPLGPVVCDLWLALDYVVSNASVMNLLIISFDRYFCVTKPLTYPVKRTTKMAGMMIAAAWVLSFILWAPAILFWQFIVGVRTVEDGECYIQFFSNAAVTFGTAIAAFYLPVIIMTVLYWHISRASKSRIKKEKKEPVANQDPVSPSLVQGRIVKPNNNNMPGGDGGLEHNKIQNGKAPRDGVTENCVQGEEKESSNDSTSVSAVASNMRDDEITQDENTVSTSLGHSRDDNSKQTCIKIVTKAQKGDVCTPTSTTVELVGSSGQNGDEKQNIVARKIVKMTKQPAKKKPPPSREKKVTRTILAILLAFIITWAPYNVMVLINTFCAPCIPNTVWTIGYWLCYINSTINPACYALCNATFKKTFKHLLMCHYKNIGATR

[37] = target: T3, Muscarinic acetylcholine receptor M1 (Bos taurus, UniProt Q8WMX0); assay type: cell membranes, Brain, Membrane
T3 sequence (Q8WMX0 whole entry): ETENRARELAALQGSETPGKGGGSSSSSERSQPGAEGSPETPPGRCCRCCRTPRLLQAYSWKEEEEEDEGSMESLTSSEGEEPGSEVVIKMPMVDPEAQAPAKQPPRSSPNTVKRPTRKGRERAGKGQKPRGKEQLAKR

Rattus norvegicus [38] = species on record: Rattus norvegicus; assay: The Biodistribution of the antagonistic compound in male wistar rats, after 15 minutes of injection in the bladder expressed as (body weight-corrected) uptake value; assay type: organism-based, Urinary bladder/Urine; settings: in vivo, 0.25 h
Rattus norvegicus [39] = assay: The Biodistribution of the antagonistic compound along with pretreated atropine (2.5 mg/kg) in male wistar rats after 15 minutes of injection in the intestine expressed as (body weight-corrected) uptake value; assay type: organism-based; settings: in vivo, 0.25 h; how it was run: as §1

Structure (SMILES): C[N+]1(C)CCC(OC(=O)[C@](O)(c2ccccc2)C2CCCCC2)CC1.[I-]
- Uptake value (Rattus norvegicus [1]): Not Active
- Uptake value (Rattus norvegicus [2]): 0.23
- Uptake value (Rattus norvegicus [3]): Not Active
- Uptake value (Rattus norvegicus [4]): 0.12
- Uptake value (Rattus norvegicus [5]): 0.12
- Uptake value (Rattus norvegicus [6]): 0.07
- Uptake value (Rattus norvegicus [7]): 1.23
- Uptake value (Rattus norvegicus [8]): 2.76
- Uptake value (Rattus norvegicus [9]): 1.03
- Uptake value (Rattus norvegicus [10]): Not Active
- Uptake value (Rattus norvegicus [11]): Not Active
- Uptake value (Rattus norvegicus [12]): 0.22
- Uptake value (Rattus norvegicus [13]): 0.19
- Ki [14]: 0.01 nM
- Uptake value (Rattus norvegicus [15]): 0.89
- Uptake value (Rattus norvegicus [16]): 9.41
- Uptake value (Rattus norvegicus [17]): Not Active
- Uptake value (Rattus norvegicus [18]): 5.92
- Uptake value (Rattus norvegicus [19]): 2.75
- Uptake value (Rattus norvegicus [20]): 0.1
- Uptake value (Rattus norvegicus [21]): 0.12
- Uptake value (Rattus norvegicus [22]): 0.1
- Uptake value (Rattus norvegicus [23]): 6.08
- Uptake value (Rattus norvegicus [24]): 4.32
- Uptake value (Rattus norvegicus [25]): 0.07
- Uptake value (Rattus norvegicus [26]): 2.85
- Uptake value (Rattus norvegicus [27]): 0.11
- Uptake value (Rattus norvegicus [28]): 12.78
- Uptake value (Rattus norvegicus [29]): 0.26
- Uptake value (Rattus norvegicus [30]): 0.37
- Uptake value (Rattus norvegicus [31]): 2.64
- Uptake value (Rattus norvegicus [32]): 0.16
- Uptake value (Rattus norvegicus [33]): Not Active
- Uptake value (Rattus norvegicus [34]): 5.42
- Uptake value (Rattus norvegicus [35]): 0.35
- Ki [36]: 0.21 nM
- Ki [37]: 0.02 nM
- Uptake value (Rattus norvegicus [38]): 4.68
- Uptake value (Rattus norvegicus [39]): 0.97
